STAT3 blocker: inhibitors of IL-6 induced STAT3 signaling. inhibition, % at 5.5 µM. AID 862. 190,000 tested, 0.89% active. U3A cells, IL-6 STAT3-luciferase reporter, luminescence; host cell line lacks STAT1;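 active = inhibition above the mean inhibition across all screened compounds plus 3 SD, cut at about 44% in these data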;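 note: 0% = DMSO only wells and 100% = 100 µM nifuroxazide control wells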
STAT3 activator: activators of IL-6 induced STAT3 signaling | U3A cells, IL-6 STAT3-luciferase reporter, luminescence; 100% = signal with IL-6 EC80 alone | activation (% of control), % at 5.6 µM | 190,000 tested, 0.91% active | AID 871;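 active = activation above the screen-wide mean of compound activation plus 3 SD, cut at about 130% in these data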;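 note: 0% = background luminescence of wells with medium and substrate only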
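Detection: reporter luminescence signal / Assay system: STAT1-lacking human U3A cells, STAT3 luciferase reporter / Incubation: compound pre-incubation 1 h before IL-6, then 6 h stimulation at 37 °C / Control set: IL-6-only high control / Read-out: % activation relative to IL-6 control / Probe or stimulus: Interleukin-6, 33 ng/mL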
APP 5'UTR act: APP 5'UTR luciferase reporter activation | SH-SY5Y APP 5'UTR luciferase reporter, luminescence; zero percent = DMSO vehicle wells | AID 1276 | 190,000 tested, 1% active | activation, % at 2 µM;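 active = activation above a set limit, based on mean plus 3 SD of controls, cut at about 140% in these data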
NF-kB neuron act: raises NF-kB expression in human neuronal cells; NF-kB reporter expression; active compounds read high; fold change at 12.5 µM; 190,000 tested, 1.6% active; AID 1239; in the data active = fold change above about 3.3
STAT1 inh: inhibitors of IFN-gamma induced STAT1 signaling. NIH 3T3 STAT1-luciferase reporter, luminescence. inhibition, % at 5.5 µM. 200,000 tested, 0.35% active. AID 920;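 active = inhibition above a set limit, the mean inhibition across all tested compounds plus 3 SD, cut at about 34% in these data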;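 note: 0% = IFN-gamma with DMSO and 100% = IFN-gamma with 300 µM nifuroxazide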
STAT1 activator: increases IFN-gamma driven STAT1 reporter signal; NIH 3T3 STAT1-luciferase reporter, luminescence; 100% = IFN-gamma alone, no compound; activation (% of control), % at 5.5 µM; 200,000 tested, 2.6% active;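 active = activation above the screen-wide mean activation plus 3 SD, cut at about 130% in these data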;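 note: raw ratio to IFN-gamma control signal so 100% means no change and 0% no light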
STAT1 act conf: STAT1 activation, confirmation assay | shares compounds with STAT1 activator | NIH 3T3 STAT1-luciferase reporter, IFN-gamma potentiation, luminescence; 100% = IFN-gamma EC80 alone, no compound | 1,200 tested, 97% active | activation (% of control), % at 5.7 µM;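 active = activation above a set limit carried over from the earlier primary STAT1 screen, cut at about 140% in these data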;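 note: simple ratio to median IFN-gamma plus DMSO wells so 0% means no light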
NFkB act: counter-screen for STAT1 activators: NF-kappaB activation; 1,200 tested, 43% active; activation (% of control), % at 5.7 µM; shares compounds with STAT1 activator; AID 1306; HEK293T NF-kB luciferase reporter, TNF-alpha stimulated, luminescence; 100% = TNF-alpha with vehicle only;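 active = activation above the mean of solvent-only control wells plus 3 SD, set per campaign, cut at about 130% in these data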;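 note: TNF-alpha given at a submaximal dose yielding about 80% of full reporter signal; values are well signal over median control so 100% means no change and 0% no light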
STAT3 act 2: activates human STAT3, counter-screen to STAT1 activators; U3A cells STAT3-luciferase reporter, IL-6, luminescence; cells lack STAT1; 100 = IL-6 alone, no compound effect; activation (% of control), % at 5.7 µM; 1,200 tested, 46% active; AID 1316; shares compounds with STAT1 activator;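 active = activation above the solvent-only control well mean plus 3 SD, set per plate batch, cut at about 110% in these data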;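 note: 0% = no luminescence and 100% = median IL-6 plus DMSO wells; higher means more STAT3 reporter activation so hits are non-selective activators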
Numbers without * were called inactive; x = no result shown. Sampled rows, rich in hits. Any-hit rate of the full collection: about 4.9%.

SMILES	STAT3 blocker	STAT3 activator	APP 5'UTR act	NF-kB neuron act	STAT1 inh	STAT1 activator	STAT1 act conf	NFkB act	STAT3 act 2
Clc1ccc(OCc2nc(-c3ccncc3)no2)c(Br)c1	-5.5	103.7	250.4*	4.04*	-60.4	152.3*	233.3*	140.6*	122.9*
Nc1nc(-c2ccc3ccccc3c2)cs1	20.0	88.8	71.6	6.3*	-74.6	169.0*	195.0*	134.3*	107.2
COc1ccc(C2=NN(C(C#N)c3ccc(OC)cc3)C(c3ccccc3)C2)cc1 (configuration not stated)	1.0	99.9	108.7	5.98*	-79.9	171.5*	127.5	128.6	99.8
Clc1cccc(CSc2ccc(-c3ccco3)nn2)c1	18.6	87.8	21.8	1.19	-10.3	109.6	x	x	x
Cc1ccc(/C=C/C(=O)N2CCCC(C)C2)cc1 (configuration not stated)	24.1	81.9	125.0	4.52*	-77.1	167.8*	193.0*	123.9	100.8
CCc1ccc(OCCn2cccn2)cc1	4.5	98.2	30.8	1.25	-11.5	110.0	x	x	x
Clc1ccc(/C=N/Nc2ncnc3ccccc23)cc1Cl	-26.1	127.3	x	4.93*	-63.5	158.0*	208.4*	151.0*	135.2*
C/C(=N/NC(=O)c1cccs1)c1ccco1	4.7	96.8	81.5	2.03	-31.4	128.1	x	x	x
Cc1c(Nc2cc(N3CCOCC3)c3nonc3c2[N+](=O)[O-])c(=O)n(-c2ccccc2)n1C	2.1	102.2	-4.2	1.1	-11.9	107.6	x	x	x
O=C(Nc1ccc(F)cc1)NC1CCN(Cc2ccccc2)CC1	2.6	97.7	-7.5	0.9	5.3	95.1	x	x	x
Clc1ccc(-c2cn3c(n2)-c2ccccc2C3)cc1Cl	-23.6	115.3	165.6*	9.67*	-105.4	195.9*	258.0*	134.4*	135.1*
CC(=O)N1CCc2cc(C(=O)CN3CCC(C)CC3)ccc21	5.0	103.3	x	0.92	0.6	99.5	x	x	x
C/C(=N\NC(=O)c1nn(C)c(C)c1Br)c1ccc(NC(=O)c2ccoc2C)cc1	28.0	81.4	57.4	1.23	-86.9	179.3*	119.0	114.5	88.7
CCC(=O)NC(=S)Nc1cccc(NC(=O)c2ccccc2)c1	16.5	91.5	-17.2	1.09	2.3	96.0	x	x	x
O=c1[nH]ncc(N/N=C\c2cccs2)c1Cl	29.0	77.7	5.7	1.18	13.0	87.5	x	x	x
CCc1ccc(C(=O)CN2CCSC2=N)cc1	10.8	90.0	85.5	7.86*	-63.1	159.3*	209.4*	135.8*	95.4
OCCC1CN(Cc2ccon2)CCN1CCc1ccccc1 (configuration not stated)	-0.5	104.3	5.8	1.03	-7.8	105.5	x	x	x
CCCC(=O)Nc1cccc(-c2nc3cc(C)c(C)cc3o2)c1	10.7	92.9	134.6	3.05	-84.1	176.9*	201.4*	128.4	107.3
COc1ccc(/C=C2\SC(=S)N(CCCC(=O)Nc3ccccn3)C2=O)cc1OC	5.9	96.9	7.2	1.25	10.5	90.7	x	x	x
CCOC(=O)Nc1cccc(NC(=O)c2ccccc2F)c1	11.3	90.8	0.9	1.35	4.9	95.5	x	x	x
CNc1cc(N2CCCC2)ccc1[N+](=O)[O-]	16.4	95.0	39.3	1.08	-6.5	105.1	x	x	x
Cc1ccc(C(=O)COC(=O)c2ccc(O)cc2)cc1	-7.0	107.1	148.7*	6.22*	-56.7	152.7*	169.6*	120.8	121.9*
O=C(C1CCN(S(=O)(=O)c2ccccc2F)CC1)N1CCc2ccccc2C1	5.9	98.2	-5.5	0.8	-8.6	106.0	x	x	x
CNc1nc(-c2ccc3c(c2)CCN3C(=O)c2ccccc2F)cs1	20.3	85.3	207.9*	7.49*	-66.6	159.1*	215.4*	142.6*	96.4
Cc1ccc2nc(-c3ccc(NC(=O)CN4C(=O)c5ccccc5C4=O)cc3)sc2c1	4.4	98.2	113.5	1.66	-69.5	162.1*	180.3*	129.9	117.9*
SMILES	STAT3 blocker	STAT3 activator	APP 5'UTR act	NF-kB neuron act	STAT1 inh	STAT1 activator	STAT1 act conf	NFkB act	STAT3 act 2
C(=N\Nc1nc2ccccc2s1)/c1ccc2c(c1)OCO2	-26.8	117.8	180.5*	3.84*	-119.4	208.6*	271.9*	123.2	123.9*
COc1ccc(C(=O)Nc2ccc3cn[nH]c3c2)c(OC)c1	-9.9	109.4	133.6	2.66	-70.9	164.0*	185.2*	133.6*	116.0*
CCC(=O)Nc1ccc(/C(C)=N/NC(=O)c2c(Br)c(C)nn2C)cc1	-0.5	99.6	-7.3	0.88	10.2	90.9	x	x	x
Fc1ccc(/C=N/NC2=Nc3cccc4cccc2c34)cc1	-35.9	132.8	166.6*	2.17	-75.4	167.4*	200.5*	136.9*	152.9*
COc1ccc(CCN2C(=O)C3C4C=CC(C5CC45)C3C2=O)cc1OC (configuration not stated)	7.2	96.7	-7.8	1.11	6.1	92.5	x	x	x
Cc1cc(C(=O)NC2=NCCS2)cs1	-2.0	102.5	73.6	2.61	-28.2	126.0	x	x	x
CC(C)(C)OC(=O)[C@H]1[C@H](c2ccc([N+](=O)[O-])cc2)C2(C(=O)c3ccccc3C2=O)C2c3ccccc3C=NN21 (some centres not stated)	-6.7	108.0	-26.1	0.55	-13.0	111.6	x	x	x
COc1ccc(-n2cnnc2SCC(=O)NC2CCCc3ccccc32)cc1 (configuration not stated)	1.9	98.3	-10.3	0.89	9.2	91.8	x	x	x
S=C(Nc1ccc2c(c1)OCO2)Nc1ccc2c(c1)OCO2	2.5	101.1	51.2	1.46	-15.9	114.4	x	x	x
O=C(Nc1ccc2oc(-c3ccc(Cl)c(Cl)c3)nc2c1)c1ncn[nH]1	-0.5	97.9	24.6	1.09	-14.9	113.7	x	x	x
CS(=O)(=O)N1CCCC(C(=O)N2CCN(c3cccc(Cl)c3)CC2)C1 (configuration not stated)	8.7	97.7	14.9	x	6.2	94.6	x	x	x
CN(C)CCCN=Cc1c(O)n(Cc2ccc3c(c2)OCO3)c(=O)c2ccccc12	2.9	104.4	20.8	1.01	-6.6	104.8	x	x	x
CCCN1CNc2c(c(=O)[nH]c(=S)n2CCc2ccc(OC)c(OC)c2)C1	11.3	94.0	29.8	1.08	4.3	94.8	x	x	x
